ChEMBL document CHEMBL1137696, “Preparation and in vitro evaluation of benzylsulfanyl benzoxazole derivatives as potential antituberculosis agents” (2009)
Converted amounts (≈) assume the structure as drawn. The source made the active and inactive calls. The calls are words filed in the database; no cut-off is given here.

Tests used:
[1] = test system: K562; experiment: Growth inhibition of human K562 cells; format: functional
Procedure, shortened: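 K-562 suspension cultures in microplates were exposed to 10 concentrations of compound. Each well was diluted 1:50 in CASYTON and counted with a CASY 1 electronic cell analyzer (150 µm aperture), using the mean of three successive 0.4 mL counts. GI50 is the point where the concentration-response curve of cell counts/mL relative to control crosses the 50% line.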

[2] = test system: Mycobacterium tuberculosis; experiment: Antimycobacterial activity against Mycobacterium tuberculosis CNCTC My 331/88 after 14 days by micromethod; format: functional; details: CNCTC My 331/88, 336 h
Procedure, shortened: (§1)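 MIC by micromethod in Šula semisynthetic medium. Compounds added as DMSO solutions at 1000, 500, 250, 125, 62, 32, 16, 8, 4 and 2 µmol/L. Incubated at 37 °C and read at 14 and 21 days. MIC taken as the lowest concentration that inhibited mycobacterial growth, expressed in µmol/L. INH run as standard. Strains from CNCTC.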

[3] = test system: Mycobacterium avium; experiment: Antimycobacterial activity against Mycobacterium avium CNCTC My 330/88 after 14 days by micromethod; format: functional; details: CNCTC My 330/88, 336 h; procedure, shortened: as §1
[4] = test system: HeLa; experiment: Cytotoxicity against human HeLa cells; format: functional
Procedure, shortened: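 Adherent HeLa monolayers were incubated with 10 concentrations of compound, then glutaraldehyde-fixed and stained with 0.05% methylene blue for 15 min. After gentle washing, the stain was eluted with 0.33 N HCl and absorbance read at 630 nm. CC50 is the concentration causing 50% cytotoxic (lytic) effect.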

[5] = test system: Mycobacterium kansasii; experiment: Antimycobacterial activity against Mycobacterium kansasii 6509/96 after 21 days by micromethod; format: functional; details: 6509/96, 504 h
Procedure, shortened: (§2)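 Micromethod MIC in Šula semisynthetic medium, with compounds added as DMSO solutions at 1000, 500, 250, 125, 62, 32, 16, 8, 4 and 2 µmol/L. Cultures were incubated at 37 °C, and M. kansasii was read at 7, 14 and 21 days. MIC is the lowest concentration at which mycobacterial growth was inhibited. INH served as standard. Strain 6509/96 was a clinical isolate.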

[6] = test system: Mycobacterium kansasii; experiment: Antimycobacterial activity against Mycobacterium kansasii CNCTC My 235/80 after 14 days by micromethod; format: functional; details: CNCTC My 235/80, 336 h; procedure, shortened: as §2
[7] = test system: Mycobacterium avium; experiment: Antimycobacterial activity against Mycobacterium avium CNCTC My 330/88 after 21 days by micromethod; format: functional; details: CNCTC My 330/88, 504 h; procedure, shortened: as §1
[8] = test system: Mycobacterium kansasii; experiment: Antimycobacterial activity against Mycobacterium kansasii CNCTC My 235/80 after 7 days by micromethod; format: functional; details: CNCTC My 235/80, 168 h; procedure, shortened: as §2
[9] = test system: Mycobacterium tuberculosis; experiment: Antimycobacterial activity against Mycobacterium tuberculosis CNCTC My 331/88 after 21 days by micromethod; format: functional; details: CNCTC My 331/88, 504 h; procedure, shortened: as §1
[10] = test system: Mycobacterium kansasii; experiment: Antimycobacterial activity against Mycobacterium kansasii CNCTC My 235/80 after 21 days by micromethod; format: functional; details: CNCTC My 235/80, 504 h; procedure, shortened: as §2
[11] = test system: Mycobacterium kansasii; experiment: Antimycobacterial activity against Mycobacterium kansasii 6509/96 after 7 days by micromethod; format: functional; details: 6509/96, 168 h; procedure, shortened: as §2
[12] = test system: Mycobacterium kansasii; experiment: Antimycobacterial activity against Mycobacterium kansasii 6509/96 after 14 days by micromethod; format: functional; details: 6509/96, 336 h; procedure, shortened: as §2
[13] = test system: L929; experiment: Growth inhibition of mouse L929 cells; format: functional
Procedure, shortened: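 Antiproliferative assay on adherent L-929 monolayers exposed to 10 concentrations of compound. Cells were fixed with glutaraldehyde, stained with 0.05% methylene blue for 15 min, washed, and the dye eluted with 0.33 N HCl. OD was read at 630 nm, and GI50 is the concentration giving 50% growth inhibition.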

[14] = test system: Tetranychus urticae; experiment: Insecticidal activity against glasshouse red spider mite egg; format: functional
[15] = test system: Tetranychus urticae; experiment: Insecticidal activity against glasshouse red spider mite larvae; format: functional, organism-based

Compound	GI50 [1] [µg/mL]	MIC [2] [µM]	MIC [3] [µM]	CC50 [4] [µg/mL]	MIC [5] [µM]	MIC [6] [µM]	MIC [7] [µM]	MIC [8] [µM]	MIC [9] [µM]	MIC [10] [µM]	MIC [11] [µM]	MIC [12] [µM]	GI50 [13] [µg/mL]	Activity [14]	Activity [15]
NC(=S)c1ccc(CSc2nc3ccccc3o2)cc1	9.4 (≈ 31.3 µM)	8 (≈ 2.4 µg/mL)	32 (≈ 9.61 µg/mL)	23.6 (≈ 78.6 µM)	16 (≈ 4.81 µg/mL)	16 (≈ 4.81 µg/mL)	32 (≈ 9.61 µg/mL)	8 (≈ 2.4 µg/mL)	16 (≈ 4.81 µg/mL)	16 (≈ 4.81 µg/mL)	8 (≈ 2.4 µg/mL)	16 (≈ 4.81 µg/mL)	23.8 (≈ 79.2 µM)		
O=[N+]([O-])c1cc(CSc2nc3ccccc3o2)cc([N+](=O)[O-])c1	9.2 (≈ 27.8 µM)	8 (≈ 2.65 µg/mL)	> 16	> 50	8 (≈ 2.65 µg/mL)	4 (≈ 1.33 µg/mL)	> 32	2 (≈ 0.663 µg/mL)	8 (≈ 2.65 µg/mL)	4 (≈ 1.33 µg/mL)	4 (≈ 1.33 µg/mL)	8 (≈ 2.65 µg/mL)	22.4 (≈ 67.6 µM)		
O=[N+]([O-])c1ccc(CSc2nc3ccccc3o2)c([N+](=O)[O-])c1	10.4 (≈ 31.4 µM)	8 (≈ 2.65 µg/mL)	> 16	45.1 (≈ 136 µM)	8 (≈ 2.65 µg/mL)	4 (≈ 1.33 µg/mL)	> 32	4 (≈ 1.33 µg/mL)	8 (≈ 2.65 µg/mL)	4 (≈ 1.33 µg/mL)	4 (≈ 1.33 µg/mL)	8 (≈ 2.65 µg/mL)	> 50		
Clc1ccc(CSc2nc3ccccc3o2)cc1		250 (≈ 68.9 µg/mL)	62 (≈ 17.1 µg/mL)		125 (≈ 34.5 µg/mL)	62 (≈ 17.1 µg/mL)	62 (≈ 17.1 µg/mL)	32 (≈ 8.82 µg/mL)	> 500	125 (≈ 34.5 µg/mL)	32 (≈ 8.82 µg/mL)	62 (≈ 17.1 µg/mL)		Active	Active
NC(=S)c1cccc(CSc2nc3ccccc3o2)c1	5.5 (≈ 18.3 µM)	8 (≈ 2.4 µg/mL)	62 (≈ 18.6 µg/mL)	21.6 (≈ 71.9 µM)	32 (≈ 9.61 µg/mL)	32 (≈ 9.61 µg/mL)	62 (≈ 18.6 µg/mL)	8 (≈ 2.4 µg/mL)	16 (≈ 4.81 µg/mL)	32 (≈ 9.61 µg/mL)	8 (≈ 2.4 µg/mL)	32 (≈ 9.61 µg/mL)	17.3 (≈ 57.6 µM)		
Sc1nc2ccccc2o1		500 (≈ 75.6 µg/mL)	250 (≈ 37.8 µg/mL)		1000 (≈ 151 µg/mL)	1000 (≈ 151 µg/mL)	500 (≈ 75.6 µg/mL)	500 (≈ 75.6 µg/mL)	500 (≈ 75.6 µg/mL)	1000 (≈ 151 µg/mL)	250 (≈ 37.8 µg/mL)	500 (≈ 75.6 µg/mL)			
Cc1cccc(CSc2nc3ccccc3o2)c1		250 (≈ 63.8 µg/mL)	62 (≈ 15.8 µg/mL)		250 (≈ 63.8 µg/mL)	125 (≈ 31.9 µg/mL)	125 (≈ 31.9 µg/mL)	125 (≈ 31.9 µg/mL)	500 (≈ 128 µg/mL)	500 (≈ 128 µg/mL)	125 (≈ 31.9 µg/mL)	125 (≈ 31.9 µg/mL)			
COc1cccc(CSc2nc3ccccc3o2)c1		125 (≈ 33.9 µg/mL)	32 (≈ 8.68 µg/mL)		62 (≈ 16.8 µg/mL)	32 (≈ 8.68 µg/mL)	32 (≈ 8.68 µg/mL)	32 (≈ 8.68 µg/mL)	250 (≈ 67.8 µg/mL)	62 (≈ 16.8 µg/mL)	32 (≈ 8.68 µg/mL)	32 (≈ 8.68 µg/mL)			
Fc1ccccc1CSc1nc2ccccc2o1		125 (≈ 32.4 µg/mL)	62 (≈ 16.1 µg/mL)		62 (≈ 16.1 µg/mL)	32 (≈ 8.3 µg/mL)	62 (≈ 16.1 µg/mL)	32 (≈ 8.3 µg/mL)	250 (≈ 64.8 µg/mL)	62 (≈ 16.1 µg/mL)	32 (≈ 8.3 µg/mL)	32 (≈ 8.3 µg/mL)			
Fc1ccc(CSc2nc3ccccc3o2)cc1		250 (≈ 64.8 µg/mL)	62 (≈ 16.1 µg/mL)		125 (≈ 32.4 µg/mL)	62 (≈ 16.1 µg/mL)	62 (≈ 16.1 µg/mL)	32 (≈ 8.3 µg/mL)	500 (≈ 130 µg/mL)	125 (≈ 32.4 µg/mL)	62 (≈ 16.1 µg/mL)	62 (≈ 16.1 µg/mL)			
